A selection: hits, their analogues and other compounds. The true share with any hit is near 1.5%.
Cneo AK release: Cryptococcus neoformans lysis via adenylate kinase release | C. neoformans lysis, adenylate kinase release luminescence, 4 h; normalised: neutral wells 0, clomiphene wells 100 | lysis activity, % at 15 µM | 0.2% of 360,000 active;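 active means mean lysis activity across replicates of at least 80%, whatever share of replicates individually reach that level; inactive means mean lysis activity below 80%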
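Material: C. neoformans cells | Amount: Yeast cell density of 5 × 10^6 cells/mL | Medium: Fresh YPD growth medium | Dosing: Single dose | Times: Static 4 h at 37 °C with compound, 1 h detection | Detection: AK luminescence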
MITF act: MITF TRPM1 promoter activation in melanoma cells; activation, % at 12.5 µM; 0.75% of 300,000 active; SK-MEL-5 TRPM1-promoter luciferase, 24 h; % of positive control, neutral wells = 0;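 active means mean activation of at least 80% with every replicate also reaching 80%; inconclusive means mean reaches 80% but some replicate falls short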
PGC1a acetyl inh: PGC1a acetylation modulation, inhibitor mode; AID 651687; inhibition, % at 15.6 µM; 0.17% of 350,000 active; U2OS PGC1a acetylation, AlphaScreen anti-acetyl-lysine; with virally co-expressed GCN5 acetyltransferase;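 active means every replicate shows inhibition of at least 40%; inconclusive means mean inhibition at least 40% but some replicate below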
Wnt bcat act: activators of Wnt/beta-catenin signaling | 1.2% of 300,000 active | Wnt/beta-catenin reporter cell assay, activator, plate reader | AID 743398 | activation, % at 9.35 µM; in the data active means activation above about 30%, passing the limit was not always enough; inconclusive means no clear call, values can overlap the other calls
Each line names hits and unclear results; the compound was inactive in the other large screens.

COc1ccccc1-c1ccc2c(c1)O[C@@H](CN(C)C(=O)c1ccncc1)[C@H](C)CN([C@@H](C)CO)S2(=O)=O	none (no result: MITF act)
COc1ccc(-n2nc([N+](=O)[O-])c(=NCc3ccco3)n2O)cc1	Wnt bcat act 43 (no result: Cneo AK release)
CO[C@@H]1CN(C)C(=O)c2cc(NC(=O)C3CC3)ccc2OC[C@@H](C)N(Cc2cncnc2)C[C@H]1C	none (no result: MITF act, Wnt bcat act)
C[C@@H]1CCCCO[C@@H](CN(C)C(=O)c2ccncc2)[C@@H](C)CN([C@H](C)CO)C(=O)c2cc(NC(=O)CCCCCC(=O)Nc3ccccc3N)ccc2O1	PGC1a acetyl inh 99 (no result: MITF act, Wnt bcat act)
CC(C)C#Cc1ccc2c(c1)O[C@H](CN(C)C(=O)NC(C)C)[C@@H](C)CN([C@@H](C)CO)S2(=O)=O	none (no result: MITF act, Wnt bcat act)
O=c1[nH]c2ccccc2nc1-c1ccccc1	none
Nn1c(COc2ccc(Cl)cc2)nc2ccccc2c1=O	MITF act 98.8
CCOC(=O)c1c(C)[nH]c(C(C)=NNC(=O)c2cccs2)c1C	Wnt bcat act 60.7 (no result: MITF act)
O=C(Cc1ccccn1)NCC[C@@H]1CC[C@H](NC(=O)Nc2ccc(C(F)(F)F)cc2)[C@H](CO)O1	PGC1a acetyl inh 77.9 (no result: MITF act, Wnt bcat act)
O=C(C[C@H]1CC[C@H]2[C@@H](COC[C@@H](O)CN2C(=O)c2ccncc2)O1)NC1Cc2ccccc2C1	none (no result: MITF act, Wnt bcat act)
O=C(CCN1C(=O)C2CCCCC2C1=O)Nc1nc2c(F)cc(F)cc2s1 (configuration not stated)	MITF act 90, Wnt bcat act 41
CNC[C@@H]1Oc2ccc(NC(=O)Nc3cccc4ccccc34)cc2C(=O)N([C@H](C)CO)C[C@@H]1C	none (no result: MITF act, Wnt bcat act)
COc1ccccc1-c1ccc2c(c1)O[C@@H](CN(C)C(=O)c1cccnc1)[C@H](C)CN([C@@H](C)CO)S2(=O)=O	Cneo AK release 84 (no result: MITF act, Wnt bcat act)
Cc1noc(C)c1S(=O)(=O)N(C)C[C@@H]1OCCCC[C@H](C)Oc2ccc(NS(C)(=O)=O)cc2C(=O)N([C@@H](C)CO)C[C@H]1C	none (no result: MITF act, Wnt bcat act)
C/C(=N\NC(=O)c1cc(Br)ccc1O)c1cccs1	MITF act 80.6, Wnt bcat act inconclusive
Cc1ccc(NC(=O)Nc2nnc(-c3ccccc3F)s2)cc1	Wnt bcat act 33 (no result: Cneo AK release, PGC1a acetyl inh)
c1cncc(CSc2ccc(-c3ccc4c(c3)OCO4)nn2)c1	Wnt bcat act 31.7
NC(=O)C1CCN(C(=O)c2cc3c(s2)CCCCC3)CC1	Wnt bcat act inconclusive
Fc1ccc(-c2nnc(-c3ccc(Cl)cc3)o2)cc1	none
O=C(c1ccc(COc2ccc(F)cc2)o1)n1cccn1	none (no result: Cneo AK release)
O=c1oc(CCCO)cc2ccc(C#Cc3ccsc3)cc12	MITF act 121, Wnt bcat act 46
CCc1nc(C)cn1S(=O)(=O)c1ccc2c(c1)OCCO2	none
O=C(Nc1ccc(Cl)cc1)Nc1ccc(Br)cn1	MITF act 94
COc1ccc(-c2nnc(-c3ccc(C)cc3)o2)cc1	Wnt bcat act 35
COCC(=O)Nc1ccc2c(c1)C(=O)N(C)C[C@H](OC)[C@H](C)CN(Cc1cncnc1)[C@@H](C)CO2	none (no result: MITF act, Wnt bcat act)
Cc1noc(C)c1NC(=O)Nc1cccc2c1O[C@@H](CN(C)S(=O)(=O)c1cn(C)cn1)[C@H](C)CN([C@@H](C)CO)C2=O	none (no result: MITF act, Wnt bcat act)
C/C(=N\NC(=O)c1cc(C)[nH]n1)c1cccs1	Wnt bcat act 34.5
COc1ccc(CNC(=O)CCNS(=O)(=O)c2ccc(Cl)cc2)cc1	none
Cc1ccc(C(=O)Nc2ccc(Br)c(C(F)(F)F)c2)cc1	MITF act 84 (no result: PGC1a acetyl inh, Wnt bcat act)
CC(C)C#Cc1ccc2c(c1)O[C@@H](CN(C)Cc1ccccc1)[C@@H](C)CN([C@@H](C)CO)S2(=O)=O	PGC1a acetyl inh 99 (no result: MITF act, Wnt bcat act)
Fc1ccc(COc2ccc(-c3nnco3)cc2)c(Cl)c1	none
COCC(=O)N1C[C@H]2[C@@H](c3ccccc31)[C@@H](CO)N2C(=O)C1CCCCC1	none (no result: MITF act, Wnt bcat act)
COc1cccc(C#Cc2cnc3c(c2)C(=O)N([C@@H](C)CO)C[C@@H](C)[C@@H](CN(C)C(=O)C2CCC2)O3)c1	none (no result: MITF act, Wnt bcat act)
COc1ncccc1-c1nnn(-c2ccc(Cl)c(Cl)c2)n1	MITF act 102.2, Wnt bcat act 39.1 (no result: PGC1a acetyl inh)
Cc1ccc(S(=O)(=O)Nc2cccc3c2O[C@H](CN(C)C(=O)NC(C)C)[C@@H](C)CN([C@H](C)CO)C3=O)cc1	none (no result: MITF act, Wnt bcat act)
C[n+]1c(-c2ccccc2)sc([S-])c1-c1ccccc1	Wnt bcat act 44 (no result: MITF act)
C/C=C/c1cnc2c(c1)C(=O)N([C@@H](C)CO)C[C@@H](C)[C@@H](CN(C)C(=O)C1CCCCC1)O2	Cneo AK release 105.4 (no result: MITF act, Wnt bcat act)
Fc1cccc2sc(Nc3nc4cc5c(cc4s3)OCCO5)nc12	none (no result: Cneo AK release, PGC1a acetyl inh)
Cc1cccc(/C=N/Nc2nncc3ccccc23)c1	none (no result: PGC1a acetyl inh)
CSc1nsc(SCC(=O)Nc2ccc(OC(C)=O)cc2)n1	MITF act 89, Wnt bcat act 41
NC(=O)COC(=O)CC(NC(N)=O)c1ccc(Cl)cc1 (configuration not stated)	PGC1a acetyl inh 106.6
C[C@H](CO)N1C[C@H](C)[C@H](CN(C)S(C)(=O)=O)Oc2cc(C#Cc3ccccc3)ccc2S1(=O)=O	none (no result: MITF act, Wnt bcat act)
C[C@@H]1CCCCO[C@H](CN(C)Cc2ccc(C(F)(F)F)cc2)[C@H](C)CN([C@H](C)CO)C(=O)c2cc(NC(=O)CCC(F)(F)F)ccc2O1	none (no result: MITF act, Wnt bcat act)
COC(=O)c1ccc(CSC2=NCCS2)cc1	MITF act 84.2 (no result: Cneo AK release, PGC1a acetyl inh, Wnt bcat act)
O=C(NCC[C@@H]1CC[C@@H](NS(=O)(=O)c2cccc(F)c2)[C@@H](CO)O1)C1CCCC1	none (no result: MITF act, Wnt bcat act)
O=c1oc(CCCO)cc2ccc(C#CC3(O)CCCCC3)cc12	none
Cc1ccc(S(=O)(=O)Nc2cccc3c2O[C@@H](CN(C)S(=O)(=O)c2ccc(F)cc2)[C@H](C)CN([C@@H](C)CO)C3=O)cc1	none (no result: MITF act, Wnt bcat act)
CC=Cc1ccc2n(c1=O)C[C@H]1[C@H](CO)[C@@H](C(=O)NCc3ccccc3)N(CC)[C@@H]21 (mixture of isomers)	none (no result: Cneo AK release, MITF act, Wnt bcat act)
O=C(O)Cn1cnc2c(oc3ccccc32)c1=O	none (no result: Cneo AK release)
COC(=O)c1ccc(N2CCCCC2)c(N)c1	MITF act 87.5
C[C@H]1CN([C@@H](C)CO)C(=O)c2cc(C3=CCCCC3)cnc2O[C@H]1CN(C)C(=O)Cc1cccnc1	none (no result: MITF act, Wnt bcat act)
O=C(CCc1ccccc1)c1ccc2c(c1)OCCCO2	MITF act 122.0 (no result: PGC1a acetyl inh, Wnt bcat act)
O=C(N=Nc1c(O)[nH]c2ccccc12)c1ccc2c(c1)OCO2	Wnt bcat act 46 (no result: Cneo AK release, PGC1a acetyl inh)
COc1ncccc1-c1nnn(-c2ccc(F)cc2)n1	Wnt bcat act 34.1 (no result: PGC1a acetyl inh)
CCC(=O)N1CC(=O)N2[C@@H](CO)[C@H](c3ccc(-c4ccncc4)cc3)[C@@H]2C1	none (no result: Cneo AK release, MITF act, Wnt bcat act)
CCCNC(=O)Nc1ccc2c(c1)C(=O)N(C)C[C@H](OC)[C@@H](C)CN(Cc1cccnc1)[C@H](C)CO2	Cneo AK release 81 (no result: MITF act, Wnt bcat act)
CCOC(=O)c1sc2nc3c(cc2c1N)COC(C)(C)C3	MITF act inconclusive, Wnt bcat act 53
COC(=O)c1ccc(N=NN2CCOCC2)cc1	none (no result: Cneo AK release, PGC1a acetyl inh)

Source: PubChem BioAssay (Broad Institute)
